Reference: ChEMBL document CHEMBL3822384, “2-(3-Methoxyphenyl)quinazoline Derivatives: A New Class of Direct Constitutive Androstane Receptor (CAR) Agonists” (J Med Chem, 2016)
Activity calls are given as the source filed them. The calls are words filed in the database; no cut-off is given here.

Assays:
[1] = molecular target: T1, Nuclear receptor subfamily 1 group I member 3 (Homo sapiens, UniProt Q14994); assay: Agonist activity at human GAL4-fused CAR LBD (108 to 348 residues) expressed in human HepG2 cells assessed as receptor binding to SRC1-VP16 fusion protein at 5 to 20 uM after 24 hrs by luciferase reporter gene assay; assay type: cell-based; details: hepg2, 24 h
T1 sequence (Q14994 whole entry): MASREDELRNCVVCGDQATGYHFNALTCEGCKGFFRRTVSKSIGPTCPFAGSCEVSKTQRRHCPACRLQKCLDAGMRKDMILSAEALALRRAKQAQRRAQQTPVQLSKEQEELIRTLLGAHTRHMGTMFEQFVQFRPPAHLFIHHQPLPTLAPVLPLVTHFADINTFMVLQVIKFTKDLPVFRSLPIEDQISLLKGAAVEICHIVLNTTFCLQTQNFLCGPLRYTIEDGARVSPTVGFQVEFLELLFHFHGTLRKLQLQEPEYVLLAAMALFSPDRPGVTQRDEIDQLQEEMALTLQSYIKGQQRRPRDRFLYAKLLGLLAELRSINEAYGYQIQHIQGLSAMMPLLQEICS

[2] = molecular target: T2, Nuclear receptor subfamily 1 group I member 2 (Homo sapiens, UniProt O75469); assay: Agonist activity at PXR in human primary hepatocytes assessed as upregulation of UGT1A1 mRNA expression at 10 uM after 24 hrs by qRT-PCR method; assay type: cell-based, Hepatocyte
T2 sequence (O75469 whole entry): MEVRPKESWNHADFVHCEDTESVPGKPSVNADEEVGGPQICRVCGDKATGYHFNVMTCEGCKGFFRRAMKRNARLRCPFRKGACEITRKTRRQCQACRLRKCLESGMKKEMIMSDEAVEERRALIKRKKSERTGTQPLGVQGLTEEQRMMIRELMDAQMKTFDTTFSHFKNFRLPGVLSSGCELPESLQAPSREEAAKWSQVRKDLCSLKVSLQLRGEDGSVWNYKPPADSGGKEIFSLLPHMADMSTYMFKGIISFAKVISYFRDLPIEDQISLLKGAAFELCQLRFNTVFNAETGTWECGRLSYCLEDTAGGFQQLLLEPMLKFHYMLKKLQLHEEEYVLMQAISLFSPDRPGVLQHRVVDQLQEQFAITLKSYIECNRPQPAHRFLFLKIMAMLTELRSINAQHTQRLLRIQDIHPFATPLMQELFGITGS

[3] = molecular target: Cytochrome P450 3A4 (Homo sapiens, UniProt P08684); assay: Inhibition of recombinant human CYP3A4 by P450-Glo luminescence assay; assay type: ADME
[4] = molecular target: T2, Nuclear receptor subfamily 1 group I member 2; assay: Agonist activity at PXR in human primary hepatocytes assessed as upregulation of MDR/ABCB1 mRNA expression at 10 uM after 24 hrs by qRT-PCR method; assay type: cell-based, Hepatocyte
[5] = molecular target: T3, Vitamin D3 receptor (Homo sapiens) (UniProt P11473); assay: Agonist activity at VDR in human primary hepatocytes assessed as upregulation of CYP2C9 mRNA expression at 10 uM after 24 hrs by qRT-PCR method; assay type: cell-based; details: Hepatocyte
T3 sequence (whole entry): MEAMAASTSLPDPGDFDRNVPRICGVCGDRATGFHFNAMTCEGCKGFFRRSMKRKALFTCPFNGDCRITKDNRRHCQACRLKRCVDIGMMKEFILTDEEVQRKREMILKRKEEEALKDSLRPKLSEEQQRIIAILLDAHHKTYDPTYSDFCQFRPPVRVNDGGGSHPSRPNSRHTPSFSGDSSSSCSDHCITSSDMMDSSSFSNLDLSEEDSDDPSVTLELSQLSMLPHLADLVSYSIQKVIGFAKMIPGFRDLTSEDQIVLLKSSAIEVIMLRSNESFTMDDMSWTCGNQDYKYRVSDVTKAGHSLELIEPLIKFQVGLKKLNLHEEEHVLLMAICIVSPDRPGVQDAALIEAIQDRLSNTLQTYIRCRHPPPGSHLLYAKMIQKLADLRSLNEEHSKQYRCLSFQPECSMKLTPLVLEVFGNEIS

[6] = test system: HepG2; assay: Cytotoxicity against human HepG2 cells assessed as cell viability after 24 hrs by MTS assay; assay type: cell-based; details: hepg2, 24 h
[7] = molecular target: T4, Aryl hydrocarbon receptor (Homo sapiens, UniProt P35869); assay: Agonist activity at AHR in human HepaRG cells assessed as upregulation of CYP1B1 mRNA expression at 10 uM after 24 hrs by qRT-PCR method; assay type: cell-based
T4 sequence (P35869 whole entry): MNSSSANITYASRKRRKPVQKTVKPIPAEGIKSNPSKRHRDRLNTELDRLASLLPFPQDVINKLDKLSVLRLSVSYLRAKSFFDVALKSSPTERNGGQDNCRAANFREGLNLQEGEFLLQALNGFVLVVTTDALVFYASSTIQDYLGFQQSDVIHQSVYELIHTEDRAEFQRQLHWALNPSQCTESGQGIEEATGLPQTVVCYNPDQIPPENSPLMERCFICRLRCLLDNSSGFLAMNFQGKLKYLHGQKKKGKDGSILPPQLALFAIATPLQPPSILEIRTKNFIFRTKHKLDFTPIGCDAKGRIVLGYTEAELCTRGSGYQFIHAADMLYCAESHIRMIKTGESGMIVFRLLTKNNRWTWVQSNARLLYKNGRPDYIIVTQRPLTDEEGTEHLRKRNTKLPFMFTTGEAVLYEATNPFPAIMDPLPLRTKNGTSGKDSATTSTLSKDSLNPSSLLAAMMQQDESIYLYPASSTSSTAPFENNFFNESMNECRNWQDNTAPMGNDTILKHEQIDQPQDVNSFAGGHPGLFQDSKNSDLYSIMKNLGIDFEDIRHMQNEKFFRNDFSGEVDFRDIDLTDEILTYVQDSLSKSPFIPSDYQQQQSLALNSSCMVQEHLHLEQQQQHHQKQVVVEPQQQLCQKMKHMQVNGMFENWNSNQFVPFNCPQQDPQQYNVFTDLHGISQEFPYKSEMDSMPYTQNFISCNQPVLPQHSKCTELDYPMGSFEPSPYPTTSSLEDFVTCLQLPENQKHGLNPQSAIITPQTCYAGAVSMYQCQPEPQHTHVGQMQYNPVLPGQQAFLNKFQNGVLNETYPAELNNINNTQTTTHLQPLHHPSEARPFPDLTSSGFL

[8] = molecular target: T1, Nuclear receptor subfamily 1 group I member 3; assay: Agonist activity at CAR in human primary hepatocytes assessed as upregulation of MDR/ABCB1 mRNA expression at 10 uM after 24 hrs by qRT-PCR method; assay type: cell-based, Hepatocyte
[9] = molecular target: T1, Nuclear receptor subfamily 1 group I member 3; assay: Agonist activity at CAR expressed in human HepG2 cells at 1 to 20 uM after 48 hrs by p(ER6)3-luciferase reporter gene assay; assay type: cell-based; details: hepg2, 48 h
Method in brief: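 HepG2 cells transiently co-transfected with p(ER6)3-luc reporter, wild-type CAR expression vector and pRL-TK normalization plasmid; after 24 h stabilization, treated with compounds or vehicle (DMSO 0.1%, v/v) for 48 h. Firefly and Renilla luciferase read; fold change versus vehicle (set to 1), means ± SD of triplicates from a representative experiment.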

[10] = molecular target: T5, Vitamin D3 receptor (Homo sapiens, UniProt P11473); assay: Agonist activity at VDR expressed in human HuH7 cells after 24 hrs by pDR3-luciferase reporter gene assay; assay type: cell-based, Huh-7
T5 sequence (P11473 whole entry): T3 sequence (whole entry)

Chain of Cytochrome P450 3A4 (P08684 whole entry): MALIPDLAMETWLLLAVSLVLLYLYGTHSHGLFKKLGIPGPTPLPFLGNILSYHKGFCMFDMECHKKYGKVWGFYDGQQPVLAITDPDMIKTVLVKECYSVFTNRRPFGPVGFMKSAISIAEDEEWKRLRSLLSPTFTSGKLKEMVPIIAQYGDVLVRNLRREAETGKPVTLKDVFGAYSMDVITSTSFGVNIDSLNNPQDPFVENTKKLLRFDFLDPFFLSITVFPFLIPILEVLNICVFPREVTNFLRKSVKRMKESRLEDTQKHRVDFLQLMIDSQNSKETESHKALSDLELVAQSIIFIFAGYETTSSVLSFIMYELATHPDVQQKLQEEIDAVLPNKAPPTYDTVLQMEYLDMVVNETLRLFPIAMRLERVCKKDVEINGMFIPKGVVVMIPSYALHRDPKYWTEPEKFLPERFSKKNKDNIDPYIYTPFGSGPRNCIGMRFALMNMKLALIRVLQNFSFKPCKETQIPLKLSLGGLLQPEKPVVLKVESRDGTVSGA

## COc1cccc(-c2nc(OC)c3ccccc3n2)c1
[1]
  Activity: Active
[2]
  Activity: Active
[3]; read-out: IC50
  IC50: 12.9 µM
[4]
  Activity: Active
[5]
  Activity: Active
[6]
  Activity: Non-toxic
[7]
  Activity: Active
[8]
  Activity: Active
[9]
  Activity: Active
[10]
  EC50: 1.95 µM

## COc1cccc(-c2nc3ccccc3c(=S)[nH]2)c1
[1]
  Activity: Active
[2]
  Activity: Active
[3]
  IC50: Not Active
[4]
  Activity: Active
[5]
  Activity: Active
[6]
  Activity: Non-toxic
[7]
  Activity: Active
[8]
  Activity: Active
[9]
  Activity: Active
[10]
  EC50: 0.51 µM

## COc1cccc(-c2nc(SC)c3ccccc3n2)c1
[1]
  Activity: Active
[2]
  Activity: Active
[3]; read-out: IC50
  IC50: 22.9 µM
[4]
  Activity: Active
[5]
  Activity: Active
[6]
  Activity: Non-toxic
[7]
  Activity: Active
[8]
  Activity: Active
[9]
  Activity: Active
[10]
  EC50: > 3 µM
